Measured values taken from ChEMBL document CHEMBL1629527, “In vitro antifungal activities of bis(alkylpyridinium)alkane compounds against pathogenic yeasts and molds” (Antimicrob Agents Chemother, 2010).

Experiments:
Lichtheimia corymbifera = experiment: Antifungal activity against Absidia corymbifera 04-200170 after 24 to 72 hrs by broth microdilution method; type: functional
Method in brief: (§1)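 Broth microdilution MIC per CLSI M27-A3 (yeasts) or M38-A2 (molds). RPMI 1640 with L-glutamine, without bicarbonate, buffered to pH 7.0 with 0.165 M MOPS. Final test range for the compounds was 0.175–87.5 μM. Incubation at 35°C with visual reading at 24–72 h. MIC was the lowest concentration giving 100% inhibition versus the growth control (azoles 50% or 100%, by organism). Each isolate was run in duplicate in two independent experiments.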

Scedosporium apiospermum = experiment: Antifungal activity against Scedosporium apiospermum 05-203100 after 24 to 72 hrs by broth microdilution method; type: functional
Method in brief: (§2)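 Mold isolates subcultured on potato dextrose agar, then tested by CLSI M38-A2 broth microdilution in RPMI 1640 (L-glutamine, no bicarbonate) buffered to pH 7.0 with 0.165 M MOPS. Compounds were dissolved in water and tested at a final 0.175–87.5 μM. Plates were incubated at 35°C. MIC was read visually as the lowest concentration giving 100% inhibition versus the growth control. Each isolate was run in duplicate in two independent experiments.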

Lomentospora prolificans [1] = experiment: Antifungal activity against Scedosporium prolificans 05-203060 after 24 to 72 hrs by broth microdilution method; type: functional; method in brief: as §2
Candida albicans [2] = experiment: Antifungal activity against Candida albicans ATCC 90028 after 24 to 72 hrs by broth microdilution method; type: functional; method in brief: as §1
Candida parapsilosis [3] = experiment: Antifungal activity against Candida parapsilosis ATCC 22019 after 24 to 72 hrs by broth microdilution method; type: functional; settings: Lodderomyces parapsilosis; method in brief: as §1
Aspergillus fumigatus [4] = experiment: Antifungal activity against Aspergillus fumigatus ATCC 204305 after 24 to 72 hrs by broth microdilution method; type: functional; method in brief: as §1
[5] = Antifungal activity against Exophiala jeanselmei 03-200268 after 24 to 72 hrs by broth microdilution method; type: functional; method in brief: as §1
[6] = Antifungal activity against Paecilomyces lilacinus 05-200601 after 24 to 72 hrs by broth microdilution method; type: functional; settings: Purpureocillium lilacinum; method in brief: as §2
Candida tropicalis = experiment: Antifungal activity against Candida tropicalis 04-202361 after 24 to 72 hrs by broth microdilution method; type: functional; method in brief: as §1
Nakaseomyces glabratus = experiment: Antifungal activity against Candida glabrata 04-202345 after 24 to 72 hrs by broth microdilution method; type: functional; method in brief: as §1
[7] = tested on: Cunninghamella bertholletiae; experiment: Antifungal activity against Cunninghamella bertholletiae 99-12187 after 24 to 72 hrs by broth microdilution method; type: functional; method in brief: as §1
Rhizopus arrhizus [8] = experiment: Antifungal activity against Rhizopus oryzae 05-203111 after 24 to 72 hrs by broth microdilution method; type: functional; method in brief: as §2
Pichia kudriavzevii [9] = experiment: Antifungal activity against Candida krusei 04-202328 after 24 to 72 hrs by broth microdilution method; type: functional; method in brief: as §1
Pichia kudriavzevii [10] = experiment: Antifungal activity against Candida krusei ATCC 6258 after 24 to 72 hrs by broth microdilution method; type: functional; method in brief: as §1
[11] = tested on: Cryptococcus gattii species complex; experiment: Antifungal activity against Cryptococcus gattii 05-200122 after 24 to 72 hrs by broth microdilution method; type: functional, Cryptococcus bacillisporus; method in brief: as §1
Candida parapsilosis [12] = experiment: Antifungal activity against Candida parapsilosis 04-202398 after 48 to 72 hrs; type: functional; settings: Lodderomyces parapsilosis
Method in brief: (§3)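 CLSI M27-A3 broth microdilution for yeasts in RPMI 1640 with L-glutamine and no bicarbonate, buffered with 0.165 M MOPS to pH 7.0. Compounds were dissolved in water and tested at 0.175–87.5 μM final, 35°C. MIC was read visually at 24–72 h as 100% inhibition versus growth control. For MFC, 30 μl from clear wells went onto SDA at 35°C for 48–72 h, reading the lowest concentration without colonies. Duplicates, two independent runs.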

Fusarium solani = experiment: Antifungal activity against Fusarium solani 04-203102 after 24 to 72 hrs by broth microdilution method; type: functional; method in brief: as §2
Rhizopus arrhizus [13] = experiment: Antifungal activity against Rhizopus oryzae 05-203111 after 48 to 72 hrs; type: functional
Method in brief: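 After the broth microdilution MIC read, suspension from every well without visible growth was plated onto Sabouraud dextrose agar and incubated at 35°C, up to 7 days for molds. MFC was taken as the lowest drug concentration with no colonies.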

Aspergillus fumigatus [14] = experiment: Antifungal activity against Aspergillus fumigatus 05-203114 after 24 to 72 hrs by broth microdilution method; type: functional; method in brief: as §1
Pichia kudriavzevii [15] = experiment: Antifungal activity against Candida krusei 04-202328 after 48 to 72 hrs; type: functional; method in brief: as §3
Exophiala spinifera [16] = experiment: Antifungal activity against Exophiala spinifera 03-200803 after 24 to 72 hrs by broth microdilution method; type: functional; method in brief: as §2
Cryptococcus neoformans [17] = experiment: Antifungal activity against Cryptococcus neoformans 05-202523 after 24 to 72 hrs by broth microdilution method; type: functional; method in brief: as §1
Candida parapsilosis [18] = experiment: Antifungal activity against Candida parapsilosis 04-202398 after 24 to 72 hrs by broth microdilution method; type: functional; settings: Lodderomyces parapsilosis; method in brief: as §1
Candida albicans [19] = experiment: Antifungal activity against Candida albicans ATCC 10231 after 24 to 72 hrs by broth microdilution method; type: functional; method in brief: as §1
Candida parapsilosis [20] = experiment: Antifungal activity against Candida parapsilosis ATCC 22019 after 48 to 72 hrs; type: functional; settings: Lodderomyces parapsilosis
Method in brief: (§4)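 MFC: after the MIC read, 30-μl aliquots from each well without visible growth were plated onto Sabouraud dextrose agar and incubated at 35°C. Reading was at 48–72 h for yeasts and up to 7 days for molds. MFC was the lowest concentration with no colonies.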

Aspergillus terreus [21] = experiment: Antifungal activity against Aspergillus terreus 05-202844 after 24 to 72 hrs by broth microdilution method; type: functional; method in brief: as §1
Aspergillus fumigatus [22] = experiment: Antifungal activity against Aspergillus fumigatus 05-203114 after 48 to 72 hrs; type: functional
Method in brief: (§5)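 CLSI M38-A2 broth microdilution for molds in RPMI 1640 with L-glutamine and no bicarbonate, buffered with 0.165 M MOPS to pH 7.0. Compounds were dissolved in water and tested at 0.175–87.5 μM final, 35°C, up to 7 days. MIC was read visually as 100% inhibition versus growth control. For MFC, clear wells were plated on SDA and the lowest concentration with no colonies taken. Each isolate was run in duplicate, two independent experiments.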

Aspergillus flavus [23] = experiment: Antifungal activity against Aspergillus flavus 05-203758 after 24 to 72 hrs by broth microdilution method; type: functional; method in brief: as §1
Aspergillus flavus [24] = experiment: Antifungal activity against Aspergillus flavus ATCC 204304 after 24 to 72 hrs by broth microdilution method; type: functional; method in brief: as §1
Cryptococcus neoformans [25] = experiment: Antifungal activity against Cryptococcus neoformans ATCC 90112 after 24 to 72 hrs by broth microdilution method; type: functional; method in brief: as §1
Exophiala spinifera [26] = experiment: Antifungal activity against Exophiala spinifera 03-200803 after 48 to 72 hrs; type: functional; method in brief: as §5
Aspergillus terreus [27] = experiment: Antifungal activity against Aspergillus terreus 05-202844 after 48 to 72 hrs; type: functional; method in brief: as §4
Lomentospora prolificans [28] = experiment: Antifungal activity against Scedosporium prolificans 05-203060 after 48 to 72 hrs; type: functional; method in brief: as §5
[29] = Antifungal activity against Exophiala jeanselmei 03-200268 after 48 to 72 hrs; type: functional; method in brief: as §5
Pichia kudriavzevii [30] = experiment: Antifungal activity against Candida krusei ATCC 9258 after 24 to 72 hrs by broth microdilution method; type: functional; method in brief: as §1

SMILES: [Cl-].[Cl-].c1ccc(CCCc2cc[n+](CCCCCCCCCCCC[n+]3ccc(CCCc4ccccc4)cc3)cc2)cc1
- MIC (Lichtheimia corymbifera): > 55.8 µg/mL
- MIC (Scedosporium apiospermum): > 55.8 µg/mL
- MIC (Lomentospora prolificans [1]): > 55.8 µg/mL
- MIC (Candida albicans [2]): 1.74 µg/mL
- MIC (Candida parapsilosis [3]): 0.87 µg/mL
- MIC (Aspergillus fumigatus [4]): 27.9 µg/mL
- MIC [5]: 1.74 µg/mL
- MIC [6]: > 55.8 µg/mL
- MIC (Candida tropicalis): 0.87 µg/mL
- MIC (Nakaseomyces glabratus): 0.87 µg/mL
- MIC [7]: 27.9 µg/mL
- MIC (Rhizopus arrhizus [8]): 0.87 µg/mL
- MIC (Pichia kudriavzevii [9]): 13.9 µg/mL
- MIC (Pichia kudriavzevii [10]): 13.9 µg/mL
- MIC [11]: 1.74 µg/mL
- MFC (Candida parapsilosis [12]): > 55.8 µg/mL
- MIC (Fusarium solani): 27.9 µg/mL
- MFC (Rhizopus arrhizus [13]): 1.74 µg/mL
- MIC (Aspergillus fumigatus [14]): 13.9 µg/mL
- MFC (Pichia kudriavzevii [15]): 27.9 µg/mL
- MIC (Exophiala spinifera [16]): 1.74 µg/mL
- MIC (Cryptococcus neoformans [17]): 27.9 µg/mL
- MIC (Candida parapsilosis [18]): 55.8 µg/mL
- MIC (Candida albicans [19]): 1.74 µg/mL
- MFC (Candida parapsilosis [20]): 1.74 µg/mL
- MIC (Aspergillus terreus [21]): 1.74 µg/mL
- MFC (Aspergillus fumigatus [22]): 55.8 µg/mL
- MIC (Aspergillus flavus [23]): > 55.8 µg/mL
- MIC (Aspergillus flavus [24]): 55.8 µg/mL
- MIC (Cryptococcus neoformans [25]): 1.74 µg/mL

SMILES: CCCCCc1cccc[n+]1CCCCCCCCCCCC[n+]1ccccc1CCCCC.[Cl-].[Cl-]
- MIC (Lichtheimia corymbifera): > 47.3 µg/mL
- MIC (Scedosporium apiospermum): 1.48 µg/mL
- MIC (Lomentospora prolificans [1]): 1.48 µg/mL
- MIC (Candida albicans [2]): 1.48 µg/mL
- MFC (Exophiala spinifera [26]): 0.74 µg/mL
- MIC (Candida parapsilosis [3]): 0.74 µg/mL
- MIC (Aspergillus fumigatus [4]): > 47.3 µg/mL
- MFC (Aspergillus terreus [27]): 1.48 µg/mL
- MIC [5]: 0.74 µg/mL
- MIC [6]: > 47.3 µg/mL
- MIC (Candida tropicalis): 0.74 µg/mL
- MIC (Nakaseomyces glabratus): 0.37 µg/mL
- MIC [7]: 47.3 µg/mL
- MIC (Rhizopus arrhizus [8]): 2.96 µg/mL
- MIC (Pichia kudriavzevii [9]): 23.7 µg/mL
- MIC (Pichia kudriavzevii [10]): 23.7 µg/mL
- MIC [11]: 1.48 µg/mL
- MIC (Fusarium solani): 23.7 µg/mL
- MFC (Rhizopus arrhizus [13]): 5.9 µg/mL
- MIC (Aspergillus fumigatus [14]): > 47.3 µg/mL
- MFC (Lomentospora prolificans [28]): 5.9 µg/mL
- MIC (Exophiala spinifera [16]): 0.37 µg/mL
- MIC (Cryptococcus neoformans [17]): 47.3 µg/mL
- MIC (Candida parapsilosis [18]): 47.3 µg/mL
- MFC [29]: 2.96 µg/mL
- MIC (Candida albicans [19]): 1.48 µg/mL
- MFC (Candida parapsilosis [20]): 1.48 µg/mL
- MIC (Pichia kudriavzevii [30]): 23.7 µg/mL
- MIC (Aspergillus terreus [21]): 0.74 µg/mL
- MIC (Aspergillus flavus [23]): > 47.3 µg/mL
- MIC (Aspergillus flavus [24]): > 47.3 µg/mL
- MIC (Cryptococcus neoformans [25]): 5.9 µg/mL
